Reference: ChEMBL document CHEMBL2203053, “DNA binding acridine-thiazolidinone agents affecting intracellular glutathione” (Bioorg Med Chem, 2012)
Activity calls are given as the source filed them. The rule behind the calls is not given here.

How the values were obtained:
Nucleic Acid [1] = assay: Binding affinity to calf thymus DNA assessed as binding constant by spectrofluorimetry based McGhee von Hippel method; type: nucleic-acid assay; conditions: Bos taurus
How it was run: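 Fluorescence titration used compound at 26.7 µM in 0.01 M Tris buffer (pH 7.4, 24 °C). ctDNA was added stepwise from 0 to 32 µM bp at 2 µM intervals until spectra stopped changing. Excitation was 384 nm and emission was read at 410–470 nm. Binding constant K was derived by the McGhee–von Hippel method from Scatchard plot data.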

HL-60 [2] = assay: Cytotoxicity against human HL60 cells after 72 hrs using trypan blue exclusion staining by DCC method; type: functional, cell-based; conditions: HL-60, 72 h
How it was run: (§1)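 For trypan blue dye-exclusion direct cell counting, HL-60 cells were seeded at 1 × 10⁵ cells/mL. Compound at 0–10 µM, or 1% DMSO control, was added after 24 h. Viable counts were taken after 24, 48 and 72 h. IC50 (50% inhibition of viability) came from growth curves, as mean ± S.D., n = 3.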

HL-60 [3] = assay: Induction of necrosis in human HL60 cells assessed as cell shrinking at 5 uM after 24 hrs by propidium iodide staining based fluorescence microscopy; type: functional
HL-60 [4] = assay: Cytotoxicity against BSO pretreated human HL60 cells assessed as cell viability at 3 uM treated 6 hrs after BSO addition measured after 48 hrs by trypan blue exclusion assay; type: functional, cell-based
How it was run: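 HL-60 cells were pretreated 6 h with L-buthionine-sulfoximine (10 µM), then exposed to 1.5, 3.0 or 1.0 µM compound for 48 h. Viable cells were counted by trypan blue staining and expressed as percentage of all cells.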

HL-60 [5] = assay: Decrease in intracellular glutathione level in human HL60 cells at 2 uM after 24 hrs by spectrophotometric analysis; type: functional, cell-based
HL-60 [6] = assay: Decrease in intracellular glutathione level in human HL60 cells at 2 uM after 2 hrs by spectrophotometric analysis; type: functional, cell-based
A2780 [7] = assay: Drug uptake in human A2780 cells at 5 uM after 4 hrs by Hoechst staining based fluorescence microscopy; type: ADME, cell-based; conditions: a2780, 4 h
HL-60 [8] = assay: Drug uptake in human HL60 cells at 5 uM after 4 hrs by Hoechst staining based fluorescence microscopy; type: ADME, cell-based; conditions: hl-60, 4 h
How it was run: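 HL-60 cells were exposed to 5 µM for 4 h at 37 °C, 5% CO₂, then washed in PBS. Intrinsic blue fluorescence was viewed by optical and fluorescence microscopy. Untreated control cells were stained with Hoechst 33342 (10 µM, 10 min).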

A2780 [9] = assay: Cytotoxicity against human A2780 cells after 72 hrs by MTT assay; type: functional, cell-based; conditions: A2780, 72 h
How it was run: (§2)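 HL-60, L1210 and A2780 cells were grown in RPMI 1640 with 10% FBS, penicillin and streptomycin at 37 °C, 5% CO₂; HL-60 and A2780 medium also had 2 mM glutamine. Cells were exposed to 0–30 µM for 48 or 72 h. Viability was read by MTT microculture tetrazolium assay and IC50 was determined.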

HL-60 [10] = assay: Cytotoxicity against human HL60 cells after 48 hrs using trypan blue exclusion staining by DCC method; type: functional, cell-based; conditions: HL-60, 48 h; how it was run: as §1
A2780 [11] = assay: Cytotoxicity against human A2780 cells after 48 hrs by MTT assay; type: functional, cell-based; conditions: A2780, 48 h; how it was run: as §2
L1210 [12] = assay: Cytotoxicity against mouse L1210 cells after 72 hrs by MTT assay; type: functional, cell-based; conditions: L1210, 72 h; how it was run: as §2
L1210 [13] = assay: Cytotoxicity against mouse L1210 cells after 48 hrs by MTT assay; type: functional, cell-based; conditions: L1210, 48 h; how it was run: as §2
HL-60 [14] = assay: Cytotoxicity against human HL60 cells after 48 hrs by MTT assay; type: functional, cell-based; conditions: HL-60, 48 h; how it was run: as §2
HL-60 [15] = assay: Cytotoxicity against human HL60 cells after 72 hrs by MTT assay; type: functional, cell-based; conditions: HL-60, 72 h; how it was run: as §2
Nucleic Acid [16] = assay: Ratio of acridine orange K to compound K for calf thymus DNA by spectrofluorimetry based McGhee von Hippel method; type: nucleic-acid assay; conditions: Bos taurus
Nucleic Acid [17] = assay: Ratio of daunomycin K to compound K for calf thymus DNA by spectrofluorimetry based McGhee von Hippel method; type: nucleic-acid assay; conditions: Bos taurus
Nucleic Acid [18] = assay: Ratio of proflavine K to compound K for calf thymus DNA by spectrofluorimetry based McGhee von Hippel method; type: nucleic-acid assay; conditions: Bos taurus
Nucleic Acid [19] = assay: Binding affinity to calf thymus DNA assessed as melting temperature at 5 uM at pH 7.1 by thermal denaturation assay; type: nucleic-acid assay; conditions: Bos taurus
Nucleic Acid [20] = assay: Binding affinity to calf thymus DNA assessed as hypochromicity at 25 uM by UV-visible spectrophotometry; type: nucleic-acid assay; conditions: Bos taurus
How it was run: (§3)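 Absorption spectra were taken in 0.01 M Tris buffer, pH 7.4. Compounds were diluted from DMSO stock to a final 25 µM. Sonicated calf thymus DNA in TE buffer was added at 0–30 µM bp, with concentration set by A260. Shift of λmax (free vs bound) and % hypochromicity were recorded.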

Nucleic Acid [21] = assay: Binding affinity to calf thymus DNA assessed as bathochromic shift at 25 uM by UV-visible spectrophotometry; type: nucleic-acid assay; conditions: Bos taurus; how it was run: as §3

## COc1cccc2c1C(=O)c1c(O)c3c(c(O)c1C2=O)C[C@@](O)(C(C)=O)C[C@@H]3O[C@H]1C[C@H](N)[C@H](O)[C@H](C)O1
Nucleic Acid [1]
  K: 7.09 ×10⁵ /M

## COC(=O)/C=C1\S/C(=N\c2c3ccccc3nc3ccccc23)N(C(C)(C)C)C1=O
HL-60 [2]
  IC50: 2800 nM
HL-60 [3]
  Activity: Active
HL-60 [4]
  Activity: Active
HL-60 [5]
  Activity: inactive
HL-60 [6]
  Activity: Active
A2780 [7]
  Drug uptake: Active
HL-60 [8]
  Drug uptake: Active
A2780 [9]
  IC50: 23.7 µM
HL-60 [10]
  IC50: 3.5 µM
A2780 [11]
  IC50: > 30 µM
L1210 [12]
  IC50: 20.9 µM
L1210 [13]
  IC50: 17.9 µM
HL-60 [14]
  IC50: 5.4 µM
HL-60 [15]
  IC50: 3.7 µM
Nucleic Acid [16]
  Ratio: 10
Nucleic Acid [17]
  Ratio: 10
Nucleic Acid [18]
  Ratio: 10
Nucleic Acid [1]
  K: 1.37 ×10⁶ /M
Nucleic Acid [19]
  Tm: 74 °C
Nucleic Acid [20]
  Activity: 31.2%
Nucleic Acid [21]
  Activity: Active
